From ChEMBL document CHEMBL1140876, “Synthesis and antibacterial property of quinolines with potent DNA gyrase activity” (2009)
In brackets after ≈: the same amount, converted by molar mass. Activity calls are given as the source filed them. The rule behind the calls is not given here.

Columns and labels:
[1] = Inhibition of DNA gyrase assessed as pBR322 DNA relaxation at 1 uM
Summary of the method: (§1)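 Relaxation without ATP: gyrase (60 nM) with supercoiled pBR322 DNA (6 nM) and drug at […] for 1 h at 37 °C; relaxation judged by gel. Ciprofloxacin, novobiocin and nalidixic acid comparators.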

[2] = Inhibition of DNA gyrase assessed as pBR322 DNA relaxation at 5 uM; summary of the method: as §1
[3] = Inhibition of DNA gyrase assessed as conversion of relaxed pBR322 to supercoiled form
Summary of the method: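 Supercoiling in 15 µL reactions: gyrase assay buffer, 150 ng relaxed pBR322, 2–3 µL purified DNA gyrase, 3 h at 37 °C (E. coli); stopped with 50% glycerol/0.25% bromophenol blue; 1% agarose in 1× TBE pH 8.3, 90 V 3 h; ethidium bromide stain; supercoiled band brightness by densitometry. Ciprofloxacin comparator.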

[4] = Inhibition of DNA gyrase assessed as pBR322 DNA relaxation at 2.5 uM
Summary of the method: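 Gyrase (60 nM) was incubated with supercoiled pBR322 DNA (6 nM) and increasing compound concentrations (0, 0.1, 0.25, 0.5, 2.5) without ATP for 1 h at 37 °C. Relaxation of the supercoiled DNA was evaluated.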

Pseudomonas aeruginosa [5] = test: Antimicrobial activity against Pseudomonas aeruginosa at 15 ug after 24 hrs by disk diffusion method; format: functional; conditions: read-out: IZ
Summary of the method: (§2)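 Inoculum made in 0.85% saline against McFarland standard, swabbed evenly onto nutrient agar; sterile filter-paper discs set equidistant and loaded with equal volumes of drug at varying amounts; zone of inhibition measured after 24 h at 37 °C; ciprofloxacin reference.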

Bacillus subtilis [6] = test: Antimicrobial activity against Bacillus subtilis at 25 ug after 24 hrs by disk diffusion method; format: functional; conditions: read-out: IZ; summary of the method: as §2
Klebsiella pneumoniae [7] = test: Antimicrobial activity against Klebsiella pneumoniae at 10 ug after 24 hrs by disk diffusion method; format: functional; conditions: read-out: IZ; summary of the method: as §2
Salmonella typhimurium [8] = test: Antimicrobial activity against Salmonella Typhimurium at 20 ug after 24 hrs by disk diffusion method; format: functional, Salmonella enterica subsp. enterica serovar Typhimurium; conditions: Salmonella enterica, read-out: IZ; summary of the method: as §2
Klebsiella pneumoniae [9] = test: Antimicrobial activity against Klebsiella pneumoniae by broth microdilution assay; format: functional
Summary of the method: (§3)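 Broth microdilution per NCCLS 1997 in 96-well plate; final inoculum 10^5 cfu/mL; incubated 35.7 °C in air 18–20 h; MIC read as lowest concentration with no visible growth.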

Pseudomonas aeruginosa [10] = test: Antimicrobial activity against Pseudomonas aeruginosa at 10 ug after 24 hrs by disk diffusion method; format: functional; conditions: read-out: IZ; summary of the method: as §2
Salmonella typhimurium [11] = test: Antimicrobial activity against Salmonella Typhimurium at 25 ug after 24 hrs by disk diffusion method; format: functional, Salmonella enterica subsp. enterica serovar Typhimurium; conditions: Salmonella enterica, read-out: IZ; summary of the method: as §2
Staphylococcus aureus [12] = test: Antimicrobial activity against Staphylococcus aureus at 25 ug after 24 hrs by disk diffusion method; format: functional; conditions: read-out: IZ; summary of the method: as §2
Staphylococcus aureus [13] = test: Antimicrobial activity against Staphylococcus aureus at 20 ug after 24 hrs by disk diffusion method; format: functional; conditions: read-out: IZ; summary of the method: as §2
Klebsiella pneumoniae [14] = test: Antimicrobial activity against Klebsiella pneumoniae at 20 ug after 24 hrs by disk diffusion method; format: functional; conditions: read-out: IZ; summary of the method: as §2
Escherichia coli [15] = test: Antimicrobial activity against Escherichia coli by broth microdilution assay; format: functional; summary of the method: as §3
Salmonella typhi = test: Antimicrobial activity against Salmonella typhi by broth microdilution assay; format: functional, Salmonella enterica subsp. enterica serovar Typhi; conditions: Salmonella enterica
Summary of the method: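 Broth microdilution in 96-well plates following the NCCLS 1997 protocol. Final inoculum was 10^5 cfu/mL, with a control organism run alongside. Plates were incubated at 35.7 °C in air for 18–20 h. MIC is the lowest concentration with no visible growth.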

Salmonella typhimurium [16] = test: Antimicrobial activity against Salmonella Typhimurium at 15 ug after 24 hrs by disk diffusion method; format: functional, Salmonella enterica subsp. enterica serovar Typhimurium; conditions: Salmonella enterica, read-out: IZ; summary of the method: as §2
Escherichia coli [17] = test: Antimicrobial activity against Escherichia coli at 15 ug after 24 hrs by disk diffusion method; format: functional; conditions: read-out: IZ; summary of the method: as §2
Staphylococcus aureus [18] = test: Antimicrobial activity against Staphylococcus aureus at 10 ug after 24 hrs by disk diffusion method; format: functional; conditions: read-out: IZ; summary of the method: as §2
Pseudomonas aeruginosa [19] = test: Antimicrobial activity against Pseudomonas aeruginosa by broth microdilution assay; format: functional; summary of the method: as §3
Escherichia coli [20] = test: Antimicrobial activity against Escherichia coli at 25 ug after 24 hrs by disk diffusion method; format: functional; conditions: read-out: IZ; summary of the method: as §2
Klebsiella pneumoniae [21] = test: Antimicrobial activity against Klebsiella pneumoniae at 25 ug after 24 hrs by disk diffusion method; format: functional; conditions: read-out: IZ; summary of the method: as §2
Staphylococcus aureus [22] = test: Antimicrobial activity against Staphylococcus aureus at 15 ug after 24 hrs by disk diffusion method; format: functional; conditions: read-out: IZ; summary of the method: as §2
Bacillus subtilis [23] = test: Antimicrobial activity against Bacillus subtilis at 15 ug after 24 hrs by disk diffusion method; format: functional; conditions: read-out: IZ; summary of the method: as §2
Staphylococcus aureus [24] = test: Antimicrobial activity against Staphylococcus aureus by broth microdilution assay; format: functional; summary of the method: as §3
Escherichia coli [25] = test: Antimicrobial activity against Escherichia coli at 5 ug after 24 hrs by disk diffusion method; format: functional; conditions: read-out: IZ; summary of the method: as §2
Bacillus subtilis [26] = test: Antimicrobial activity against Bacillus subtilis at 10 ug after 24 hrs by disk diffusion method; format: functional; conditions: read-out: IZ; summary of the method: as §2
Staphylococcus aureus [27] = test: Antimicrobial activity against Staphylococcus aureus at 5 ug after 24 hrs by disk diffusion method; format: functional; conditions: read-out: IZ; summary of the method: as §2
Pseudomonas aeruginosa [28] = test: Antimicrobial activity against Pseudomonas aeruginosa at 5 ug after 24 hrs by disk diffusion method; format: functional; conditions: read-out: IZ; summary of the method: as §2
Salmonella typhimurium [29] = test: Antimicrobial activity against Salmonella Typhimurium at 5 ug after 24 hrs by disk diffusion method; format: functional, Salmonella enterica subsp. enterica serovar Typhimurium; conditions: Salmonella enterica, read-out: IZ; summary of the method: as §2
Pseudomonas aeruginosa [30] = test: Antimicrobial activity against Pseudomonas aeruginosa at 25 ug after 24 hrs by disk diffusion method; format: functional; conditions: read-out: IZ; summary of the method: as §2
Escherichia coli [31] = test: Antimicrobial activity against Escherichia coli at 20 ug after 24 hrs by disk diffusion method; format: functional; conditions: read-out: IZ; summary of the method: as §2
Bacillus subtilis [32] = test: Antimicrobial activity against Bacillus subtilis at 20 ug after 24 hrs by disk diffusion method; format: functional; conditions: read-out: IZ; summary of the method: as §2
Bacillus subtilis [33] = test: Antimicrobial activity against Bacillus subtilis by broth microdilution assay; format: functional; summary of the method: as §3
Escherichia coli [34] = test: Antimicrobial activity against Escherichia coli at 10 ug after 24 hrs by disk diffusion method; format: functional; conditions: read-out: IZ; summary of the method: as §2
Klebsiella pneumoniae [35] = test: Antimicrobial activity against Klebsiella pneumoniae at 15 ug after 24 hrs by disk diffusion method; format: functional; conditions: read-out: IZ; summary of the method: as §2
Klebsiella pneumoniae [36] = test: Antimicrobial activity against Klebsiella pneumoniae at 5 ug after 24 hrs by disk diffusion method; format: functional; conditions: read-out: IZ; summary of the method: as §2
Salmonella typhimurium [37] = test: Antimicrobial activity against Salmonella Typhimurium at 10 ug after 24 hrs by disk diffusion method; format: functional, Salmonella enterica subsp. enterica serovar Typhimurium; conditions: Salmonella enterica, read-out: IZ; summary of the method: as §2
Pseudomonas aeruginosa [38] = test: Antimicrobial activity against Pseudomonas aeruginosa at 20 ug after 24 hrs by disk diffusion method; format: functional; conditions: read-out: IZ; summary of the method: as §2

CO[C@@H]1[C@@H](OC(N)=O)[C@@H](O)[C@H](Oc2ccc3c(O)c(NC(=O)c4ccc(O)c(CC=C(C)C)c4)c(=O)oc3c2C)OC1(C)C
Activity [1]: Active | Activity [2]: inactive

CCn1cc(C(=O)O)c(=O)c2ccc(C)nc21
Activity [3]: Active | Activity [4]: Active

c1ccc(C2c3ccccc3N[C@H]3c4cccn4C[C@@H]23)cc1 (some centres not stated)
zone of inhibition at 15 µg/disc (Pseudomonas aeruginosa [5]): 17 mm | zone of inhibition at 25 µg/disc (Bacillus subtilis [6]): 9 mm | zone of inhibition at 10 µg/disc (Klebsiella pneumoniae [7]): 26 mm | zone of inhibition at 20 µg/disc (Salmonella typhimurium [8]): 22 mm | MIC50 (Klebsiella pneumoniae [9]): 2 µg/mL (≈ 6.98 µM) | MIC90 (Klebsiella pneumoniae [9]): 32 µg/mL (≈ 112 µM) | zone of inhibition at 10 µg/disc (Pseudomonas aeruginosa [10]): 16 mm | zone of inhibition at 25 µg/disc (Salmonella typhimurium [11]): 24 mm | zone of inhibition at 25 µg/disc (Staphylococcus aureus [12]): 17 mm | zone of inhibition at 20 µg/disc (Staphylococcus aureus [13]): 14 mm | zone of inhibition at 20 µg/disc (Klebsiella pneumoniae [14]): 34 mm | MIC50 (Escherichia coli [15]): 2 µg/mL (≈ 6.98 µM) | MIC90 (Escherichia coli [15]): 4 µg/mL (≈ 14 µM) | MIC50 (Salmonella typhi): 1.64 µg/mL (≈ 5.73 µM) | MIC90 (Salmonella typhi): 2.5 µg/mL (≈ 8.73 µM) | zone of inhibition at 15 µg/disc (Salmonella typhimurium [16]): 18 mm | zone of inhibition at 15 µg/disc (Escherichia coli [17]): 18 mm | zone of inhibition at 10 µg/disc (Staphylococcus aureus [18]): 12 mm | MIC50 (Pseudomonas aeruginosa [19]): 0.5 µg/mL (≈ 1.75 µM) | MIC90 (Pseudomonas aeruginosa [19]): 32 µg/mL (≈ 112 µM) | zone of inhibition at 25 µg/disc (Escherichia coli [20]): 23 mm | zone of inhibition at 25 µg/disc (Klebsiella pneumoniae [21]): 36 mm | zone of inhibition at 15 µg/disc (Staphylococcus aureus [22]): 13 mm | zone of inhibition at 15 µg/disc (Bacillus subtilis [23]): 6 mm | MIC50 (Staphylococcus aureus [24]): 64 µg/mL (≈ 223 µM) | MIC90 (Staphylococcus aureus [24]): 128 µg/mL (≈ 447 µM) | Activity [3]: Active | zone of inhibition at 5 µg/disc (Escherichia coli [25]): 10 mm | zone of inhibition at 10 µg/disc (Bacillus subtilis [26]): 7 mm | zone of inhibition at 5 µg/disc (Staphylococcus aureus [27]): 9 mm | zone of inhibition at 5 µg/disc (Pseudomonas aeruginosa [28]): 10 mm | zone of inhibition at 5 µg/disc (Salmonella typhimurium [29]): 10 mm | zone of inhibition at 25 µg/disc (Pseudomonas aeruginosa [30]): 24 mm | zone of inhibition at 20 µg/disc (Escherichia coli [31]): 20 mm | zone of inhibition at 20 µg/disc (Bacillus subtilis [32]): 7 mm | MIC50 (Bacillus subtilis [33]): 2.5 µg/mL (≈ 8.73 µM) | MIC90 (Bacillus subtilis [33]): 5 µg/mL (≈ 17.5 µM) | zone of inhibition at 10 µg/disc (Escherichia coli [34]): 16 mm | zone of inhibition at 15 µg/disc (Klebsiella pneumoniae [35]): 30 mm | zone of inhibition at 5 µg/disc (Klebsiella pneumoniae [36]): 20 mm | zone of inhibition at 10 µg/disc (Salmonella typhimurium [37]): 16 mm | Activity [4]: Active | zone of inhibition at 20 µg/disc (Pseudomonas aeruginosa [38]): 22 mm
